Results: ChEMBL document CHEMBL1154425, “Histatin-derived monomeric and dimeric synthetic peptides show strong bactericidal activity towards multidrug-resistant Staphylococcus aureus in vivo” (Antimicrob Agents Chemother, 2007)
Positions of bridges follow the written chain, without caps; N, C: chain ends. Residues, ends and D or L forms follow the SMILES beside them. Chains are numbered I, II in the order given.

What was measured:
[1] = Ratio of drug level in infected thigh muscle to contralateral noninfected thigh muscle in multidrug-resistant Staphylococcus aureus 2141 infected Swiss mouse administered as [99m]technetium-radiolabeled peptide; assay type: ADME, tissue-based; conditions: in vivo
Procedure, shortened: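 99mTc-labelled peptides (2 to 5 MBq) injected intravenously into infected mice. Scintigraphic imaging at intervals. Ratio = accumulation in infected thigh muscle (target) over contralateral noninfected thigh muscle (nontarget).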

[2] = test system: Staphylococcus aureus; test: Bactericidal activity against multidrug-resistant Staphylococcus aureus 2141 isolate infected iv dosed Swiss mouse assessed per gram of infected soft tissue after 24 hrs; assay type: functional
Procedure, shortened: (§1)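 Mice infected with 0.1 ml saline containing 0.5 to 2.0 × 10^7 CFU. After 18 h, various peptide amounts given intravenously. Mice kept another 24 h, then sacrificed and viable bacteria counted. LC50 = μmol/g infected tissue cutting viable counts by 50% versus untreated mice. Means from at least three animals per peptide concentration.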

[3] = test system: Staphylococcus aureus; test: Bactericidal activity against multidrug-resistant Staphylococcus aureus 2141 isolate after 2 hrs; assay type: functional
Procedure, shortened: (§2)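 1 × 10^6/ml bacteria in phosphate buffer with 1% (wt/vol) tryptic soybean broth exposed to various peptide amounts, 2 h at 37°C. Viable counts on DST plates. LC50 = concentration (μM) cutting viable bacteria by 50% versus no-peptide incubations. Means from at least three independent experiments.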

[4] = test system: Staphylococcus aureus; test: Bactericidal activity against Staphylococcus aureus ATCC 25923 after 2 hrs; assay type: functional; conditions: ATCC 25923, 2 h; procedure, shortened: as §2
[5] = test system: Staphylococcus aureus; test: Bactericidal activity against Staphylococcus aureus ATCC 25923 infected iv dosed Swiss mouse assessed per gram of infected soft tissue after 24 hrs; assay type: functional; procedure, shortened: as §1
[6] = test system: Mus musculus; test: Metabolic stability in Swiss mouse at 2 to 5 MBq, iv administered as [99m]technetium-radiolabeled peptide by scintigraphic imaging; assay type: ADME, organism-based; conditions: in vivo
Procedure, shortened: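 After intravenous injection of 99mTc-labelled peptide (2 to 5 MBq) into thigh-infected mice, scintigraphic imaging follows clearance from the circulation. The value is the biological half-life in minutes, mean ± SD.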

[7] = test system: Spleen; test: Biodistribution in Swiss mouse spleen at 2 to 5 MBq, iv administered as [99m]technetium-radiolabeled peptide by scintigraphic imaging; assay type: ADME, organism-based; conditions: in vivo
Procedure, shortened: (§3)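 Mice carry a thigh-muscle infection from 0.1 ml saline containing 0.5 to 2.0 × 10^7 CFU S. aureus. Peptides labelled with 99mTc (2 to 5 MBq) are injected intravenously and tracked by scintigraphic imaging. Radioactivity in bladder, kidneys, spleen, liver and infected muscle is given as % of injected dose, mean ± SD.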

[8] = test system: Liver; test: Biodistribution in Swiss mouse liver at 2 to 5 MBq, iv administered as [99m]technetium-radiolabeled peptide by scintigraphic imaging; assay type: ADME, organism-based; conditions: in vivo; procedure, shortened: as §3
[9] = Biodistribution in Swiss mouse urinary bladder at 2 to 5 MBq, iv administered as [99m]technetium-radiolabeled peptide by scintigraphic imaging; assay type: ADME, organism-based; conditions: in vivo; procedure, shortened: as §3
[10] = test system: Kidney; test: Biodistribution in Swiss mouse kidney at 2 to 5 MBq, iv administered as [99m]technetium-radiolabeled peptide by scintigraphic imaging; assay type: ADME, organism-based; conditions: in vivo; procedure, shortened: as §3
[11] = Biodistribution in Staphylococcus aureus infected Swiss mouse thigh muscle at 2 to 5 MBq, iv administered as [99m]technetium-radiolabeled peptide by scintigraphic imaging; assay type: ADME, organism-based, Muscle tissue; conditions: in vivo; procedure, shortened: as §3

C[C@H](N)C(=O)N[C@@H](CCCCN)C(=O)N[C@@H](CCCNC(=N)N)C(=O)N[C@@H](Cc1c[nH]cn1)C(=O)N[C@@H](Cc1c[nH]cn1)C(=O)NCC(=O)N[C@@H](Cc1ccc(O)cc1)C(=O)N[C@@H](CCCCN)C(=O)N[C@@H](CCCNC(=N)N)C(=O)N[C@@H](CCCCN)C(=O)N[C@@H](Cc1ccccc1)C(=O)N[C@@H](Cc1c[nH]cn1)C(=O)O (H-AKRHHGYKRKFH-OH)
Ratio [1]: 1.8

C[C@H](N)C(=O)N[C@@H](CCCCN)C(=O)N[C@@H](CCCNC(=N)N)C(=O)N[C@@H](Cc1cnc[nH]1)C(=O)N[C@@H](Cc1cnc[nH]1)C(=O)NCC(=O)N[C@@H](Cc1ccc(O)cc1)C(=O)N[C@@H](CCCCN)C(=O)N[C@@H](CCCNC(=N)N)C(=O)N[C@@H](CCCCN)C(=O)N[C@@H](Cc1ccccc1)C(=O)N[C@@H](Cc1cnc[nH]1)C(=O)O (H-AKRHHGYKRKFH-OH)
LC50 [2]: 3 µmol/g
LC50 [3]: 18.6 µM
LC50 [4]: 12.5 µM

CC(C)C[C@H](NC(=O)[C@H](CO)NC(=O)[C@H](Cc1ccccc1)NC(=O)[C@H](CC(C)C)NC(=O)[C@H](CC(C)C)NC(=O)[C@H](CCCCN)NC(=O)[C@H](CCCCN)NC(=O)[C@H](Cc1ccccc1)NC(=O)[C@H](CC(C)C)NC(=O)[C@H](CCCNC(=N)N)NC(=O)[C@@H](N)CCCCN)C(=O)N[C@@H](CCCNC(=N)N)C(=O)N[C@@H](CCCCN)C(=O)N[C@@H](Cc1ccc(O)cc1)C(=O)O (H-KRLFKKLLFSLRKY-OH)
LC50 [2]: 1.5 µmol/g
LC50 [3]: 3.1 µM
LC50 [5]: 1 µmol/g
t1/2 [6]: 28.6 min
Drug uptake [7]: 3.1 %ID
Drug uptake [8]: 10.7 %ID
Drug uptake [9]: 23.8 %ID
Ratio [1]: 1.8
LC50 [4]: 4.2 µM
Drug uptake [10]: 24.9 %ID
Drug uptake [11]: 0.5 %ID

CC(C)C[C@H](NC(=O)[C@H](CC(C)C)NC(=O)[C@H](Cc1ccccc1)NC(=O)[C@H](CC(C)C)NC(=O)[C@H](CC(C)C)NC(=O)[C@@H](N)CC(C)C)C(=O)N[C@@H](CCCCN)C(=O)N[C@@H](CCCCN)C(=O)N[C@@H](CCCNC(=N)N)C(=O)N[C@@H](CCCCN)C(=O)N[C@@H](CCCCN)C(=O)N[C@@H](CCCNC(=N)N)C(=O)N[C@@H](CCCCN)C(=O)N[C@@H](Cc1ccc(O)cc1)C(=O)O (H-LLLFLLKKRKKRKY-OH)
LC50 [2]: 3 µmol/g
LC50 [3]: 17.3 µM
LC50 [5]: 2 µmol/g
t1/2 [6]: 38.8 min
Drug uptake [7]: 10.8 %ID
Drug uptake [8]: 12.8 %ID
Drug uptake [9]: 14.6 %ID
Ratio [1]: 1.8
LC50 [4]: 51 µM
Drug uptake [10]: 26 %ID
Drug uptake [11]: 0.9 %ID

C[C@H](N)C(=O)N[C@@H](CCCCN)C(=O)N[C@@H](CCCNC(=N)N)C(=O)N[C@@H](Cc1cnc[nH]1)C(=O)N[C@@H](Cc1cnc[nH]1)C(=O)NCC(=O)N[C@@H](Cc1ccc(O)cc1)C(=O)N[C@@H](CCCCN)C(=O)N[C@@H](CCCNC(=N)N)C(=O)N[C@@H](CCCCN)C(=O)N[C@@H](Cc1ccccc1)C(=O)N[C@@H](Cc1cnc[nH]1)C(=O)NCCCC[C@H](NC(=O)[C@H](Cc1cnc[nH]1)NC(=O)[C@H](Cc1ccccc1)NC(=O)[C@H](CCCCN)NC(=O)[C@H](CCCNC(=N)N)NC(=O)[C@H](CCCCN)NC(=O)[C@H](Cc1ccc(O)cc1)NC(=O)CNC(=O)[C@H](Cc1cnc[nH]1)NC(=O)[C@H](Cc1cnc[nH]1)NC(=O)[C@H](CCCNC(=N)N)NC(=O)[C@H](CCCCN)NC(=O)[C@H](C)N)C(N)=O (I: H-AKRHHGYKRKFHK-NH2 / II: H-AKRHHGYKRKFH; amide I:13-II:C) [listing 1 of 2 here]
Ratio [1]: 1.8

C[C@H](N)C(=O)N[C@@H](CCCCN)C(=O)N[C@@H](CCCNC(=N)N)C(=O)N[C@@H](Cc1cnc[nH]1)C(=O)N[C@@H](Cc1cnc[nH]1)C(=O)NCC(=O)N[C@@H](Cc1ccc(O)cc1)C(=O)N[C@@H](CCCCN)C(=O)N[C@@H](CCCNC(=N)N)C(=O)N[C@@H](CCCCN)C(=O)N[C@@H](Cc1ccccc1)C(=O)N[C@@H](Cc1cnc[nH]1)C(=O)NCCCC[C@H](NC(=O)[C@H](Cc1cnc[nH]1)NC(=O)[C@H](Cc1ccccc1)NC(=O)[C@H](CCCCN)NC(=O)[C@H](CCCNC(=N)N)NC(=O)[C@H](CCCCN)NC(=O)[C@H](Cc1ccc(O)cc1)NC(=O)CNC(=O)[C@H](Cc1cnc[nH]1)NC(=O)[C@H](Cc1cnc[nH]1)NC(=O)[C@H](CCCNC(=N)N)NC(=O)[C@H](CCCCN)NC(=O)[C@H](C)N)C(N)=O (I: H-AKRHHGYKRKFHK-NH2 / II: H-AKRHHGYKRKFH; amide I:13-II:C) [listing 2 of 2 here]
LC50 [2]: 3 µmol/g
LC50 [3]: 38.9 µM
LC50 [4]: 49.8 µM

CC(C)C[C@H](NC(=O)[C@H](CO)NC(=O)[C@H](Cc1ccccc1)NC(=O)[C@H](CC(C)C)NC(=O)[C@H](CC(C)C)NC(=O)[C@H](CCCCN)NC(=O)[C@H](CCCCN)NC(=O)[C@H](Cc1ccccc1)NC(=O)[C@H](CC(C)C)NC(=O)[C@H](CCCNC(=N)N)NC(=O)[C@@H](N)CCCCN)C(=O)N[C@@H](CCCNC(=N)N)C(=O)N[C@@H](CCCCN)C(=O)N[C@@H](Cc1ccc(O)cc1)C(=O)NCCCC[C@H](NC(=O)[C@H](Cc1ccc(O)cc1)NC(=O)[C@H](CCCCN)NC(=O)[C@H](CCCNC(=N)N)NC(=O)[C@H](CC(C)C)NC(=O)[C@H](CO)NC(=O)[C@H](Cc1ccccc1)NC(=O)[C@H](CC(C)C)NC(=O)[C@H](CC(C)C)NC(=O)[C@H](CCCCN)NC(=O)[C@H](CCCCN)NC(=O)[C@H](Cc1ccccc1)NC(=O)[C@H](CC(C)C)NC(=O)[C@H](CCCNC(=N)N)NC(=O)[C@@H](N)CCCCN)C(N)=O (I: H-KRLFKKLLFSLRKYK-NH2 / II: H-KRLFKKLLFSLRKY; amide I:15-II:C)
LC50 [2]: 1 µmol/g
LC50 [3]: 0.4 µM
LC50 [5]: 1 µmol/g
t1/2 [6]: 34 min
Drug uptake [7]: 4 %ID
Drug uptake [8]: 19.9 %ID
Drug uptake [9]: 17 %ID
Ratio [1]: 1.8
LC50 [4]: 0.5 µM
Drug uptake [10]: 29.1 %ID
Drug uptake [11]: 0.8 %ID

CC(C)C[C@H](NC(=O)[C@H](CC(C)C)NC(=O)[C@H](Cc1ccccc1)NC(=O)[C@H](CC(C)C)NC(=O)[C@H](CC(C)C)NC(=O)[C@@H](N)CC(C)C)C(=O)N[C@@H](CCCCN)C(=O)N[C@@H](CCCCN)C(=O)N[C@@H](CCCNC(=N)N)C(=O)N[C@@H](CCCCN)C(=O)N[C@@H](CCCCN)C(=O)N[C@@H](CCCNC(=N)N)C(=O)N[C@@H](CCCCN)C(=O)N[C@@H](Cc1ccc(O)cc1)C(=O)NCCCC[C@H](NC(=O)[C@H](Cc1ccc(O)cc1)NC(=O)[C@H](CCCCN)NC(=O)[C@H](CCCNC(=N)N)NC(=O)[C@H](CCCCN)NC(=O)[C@H](CCCCN)NC(=O)[C@H](CCCNC(=N)N)NC(=O)[C@H](CCCCN)NC(=O)[C@H](CCCCN)NC(=O)[C@H](CC(C)C)NC(=O)[C@H](CC(C)C)NC(=O)[C@H](Cc1ccccc1)NC(=O)[C@H](CC(C)C)NC(=O)[C@H](CC(C)C)NC(=O)[C@@H](N)CC(C)C)C(N)=O (I: H-LLLFLLKKRKKRKYK-NH2 / II: H-LLLFLLKKRKKRKY; amide I:15-II:C)
LC50 [2]: 2 µmol/g
LC50 [3]: 0.4 µM
LC50 [5]: 5 µmol/g
t1/2 [6]: 23.2 min
Drug uptake [7]: 3.1 %ID
Drug uptake [8]: 16.7 %ID
Drug uptake [9]: 18.8 %ID
Ratio [1]: 1.8
LC50 [4]: 0.4 µM
Drug uptake [10]: 28.3 %ID
Drug uptake [11]: 0.6 %ID

C[C@H](NC(=O)[C@H](Cc1cnc[nH]1)NC(=O)[C@H](CO)NC(=O)[C@@H](N)CC(=O)O)C(=O)N[C@@H](CCCCN)C(=O)N[C@@H](CCCNC(=N)N)C(=O)N[C@@H](Cc1cnc[nH]1)C(=O)N[C@@H](Cc1cnc[nH]1)C(=O)NCC(=O)N[C@@H](Cc1ccc(O)cc1)C(=O)N[C@@H](CCCCN)C(=O)N[C@@H](CCCNC(=N)N)C(=O)N[C@@H](CCCCN)C(=O)N[C@@H](Cc1ccccc1)C(=O)N[C@@H](Cc1cnc[nH]1)C(=O)N[C@@H](CCC(=O)O)C(=O)N[C@@H](CCCCN)C(=O)N[C@@H](Cc1cnc[nH]1)C(=O)N[C@@H](Cc1cnc[nH]1)C(=O)N[C@@H](CO)C(=O)N[C@@H](Cc1cnc[nH]1)C(=O)N[C@@H](CCCNC(=N)N)C(=O)NCC(=O)N[C@@H](Cc1ccc(O)cc1)C(=O)O [HISTATIN 5]
LC50 [2]: 3.5 µmol/g
LC50 [3]: 2.8 µM
LC50 [5]: 1 µmol/g
t1/2 [6]: 9.7 min
Drug uptake [7]: 1.4 %ID
Drug uptake [8]: 8.7 %ID
Drug uptake [9]: 25.9 %ID
Ratio [1]: 1.8
LC50 [4]: 8.3 µM
Drug uptake [10]: 23.8 %ID
Drug uptake [11]: 0.5 %ID
